# CYP2C19 inhib – blockers of cytochrome P450 2C19 activity – biochemical, luminescence, ADME assay, primary screen. P33261. CYP2C19 Supersomes, luciferin-H EGE luminescence, 30 min. inhibition, % at 5 µM. hit rate 21% among 96,000. AID 778, 2007;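 active = CYP2C19 inhibition above a set limit at 5 µM in the primary screen, cut at about 50% in these data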;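 also: plate controls were negative control wells for no effect and 2.5 mM tranylcypromine positive control for full effect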
# Target sequence (P33261 whole entry, looked up): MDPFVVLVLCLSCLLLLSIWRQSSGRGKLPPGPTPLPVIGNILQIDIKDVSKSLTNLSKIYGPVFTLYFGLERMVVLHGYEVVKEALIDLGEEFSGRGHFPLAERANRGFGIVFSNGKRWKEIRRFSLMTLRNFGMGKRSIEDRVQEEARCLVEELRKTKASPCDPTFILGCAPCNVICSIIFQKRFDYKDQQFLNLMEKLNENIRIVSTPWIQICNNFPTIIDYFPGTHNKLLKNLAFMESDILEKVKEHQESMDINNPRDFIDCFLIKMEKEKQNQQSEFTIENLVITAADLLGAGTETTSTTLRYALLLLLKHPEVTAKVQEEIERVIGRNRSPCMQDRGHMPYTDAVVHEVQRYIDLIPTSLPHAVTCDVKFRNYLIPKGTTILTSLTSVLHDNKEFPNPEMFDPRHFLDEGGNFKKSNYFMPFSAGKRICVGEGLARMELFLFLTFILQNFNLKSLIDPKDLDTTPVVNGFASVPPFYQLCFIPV
# CYP2C19 act – human CYP2C19 activators, primary screen, biochemical, luminescence. 96,000 tested, under 10 active. activation factor at 5 µM. recombinant CYP2C19, luciferin-H EGE luminescence; active compounds read high; 0 = fully inhibited enzyme, 1 = untreated enzyme. Cytochrome P450 2C19 (Homo sapiens), P33261;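 active = activation factor of at least 2 at 5 µM in the primary screen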;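 also: 0 = wells with 2.5 mM tranylcypromine and 1 = vehicle-only wells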
# Ecoli WT expand – growth inhibitors of wild-type E. coli, primary screen, strain BW25113, expanded library, OD600; hit rate 0.15% among 98,000; growth inhibition, % at 100 µM; OD600 absorbance;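 active = growth inhibition above about 50% at one test dose, limit read from the data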;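 also: growth measured after 20 h incubation at 37 °C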
# tolC growth inh – growth inhibitors of E. coli tolC mutant, primary screen, strain BW25113 ΔtolC::kan, 384-well; growth inhibition, % at 10 µM (by protocol); AID 573, 2007; hit rate 2.2% among 65,000; OD615;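 active = growth inhibition at or above a cutoff equal to the mean over every tested compound plus 3 SD, cut at about 60% in these data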;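 also: growth measured after 20 h incubation at 37 °C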
#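 Test system: E. coli BW25113 ΔtolC::kan bacteria | Medium: Kanamycin-containing LB broth (50 µg/mL) | Dosing: One dose of 10 µM final | Times: 20 h incubation with compound, 37 °C | Detection: Optical density read at 615 nm | Read-out basis: Percent growth inhibition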
# CYP2C9 activ – human CYP2C9 activators, primary screen, biochemical, luminescence | Cytochrome P450 2C9 (Homo sapiens), P11712 | recombinant CYP2C9, luciferin-H conversion; active compounds read high; factor 1 = untreated enzyme, 0 = blocked | activation factor at 5 µM | hit rate 1.4% among 96,000;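 active = activation factor of 2 or more for CYP2C9 at a 5 µM dose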;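 also: 0 = sulfaphenazole-blocked wells and 1 = vehicle-only wells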
# CYP2C9 inh – blockers of cytochrome P450 2C9 activity – biochemical, luminescence, ADME assay, primary screen. P11712. CYP2C9 Supersomes, luciferin-H conversion. inhibition, % at 5 µM. hit rate 20% among 96,000. AID 777, 2007;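 active = blocking of liver enzyme CYP2C9 beyond about 50% at 5 µM, limit read from the data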
# * hit, by the source's call; nt = not tested or not shown. The list is not random: actives were taken first. Their share in the collection is about 29%.
SMILES,CYP2C19 inhib,CYP2C19 act,Ecoli WT expand,tolC growth inh,CYP2C9 activ,CYP2C9 inh
CCN(CC)C(=O)/C(=C\c1ccc(Br)cc1)NC(=O)c1ccccc1OC,28,0.7,6,nt,0.3,73*
O=C(NC1CCCCC1)c1ccc(COCC(F)(F)F)o1,24,0.8,-6,nt,1,4
Cn1c(Cl)nc2c1c(=O)n(Cc1cccc(Br)c1)c(=O)n2C,94*,0.1,3,1,0.6,39
COc1ccc2c(c1)c(C(=O)OCCN(C)C)c(C)n2C,18,0.8,2,6,0.9,8
Cc1noc(C)c1COc1ccc(C(=O)OCC(=O)c2ccc3c(c2)OCCO3)cc1,-18,1.2,-6,-11,1.1,-8
CCSc1nnnn1-c1ccccc1,32,0.7,3,nt,0.9,9
COC(=O)NCC(c1cccnc1)N1CCN(c2ccccc2F)CC1 (stereo not drawn),nt,nt,6,-4,nt,nt
O=C1c2ccccc2C(=O)N1CCC(c1ccc(F)cc1)c1ccco1 (stereo not drawn),38,0.6,4,77*,0.6,38
COC(=O)c1sc(S(=O)(=O)NCc2cccs2)c(C(=O)OC)c1C,89*,0.1,25,21,0.2,82*
CCOC(=O)c1nn(-c2ccccc2)c(C#N)c1NC(=O)c1nn(CC)cc1Br,25,0.8,-10,11,0.3,72*
CCOc1cc(C2CC(=O)Nc3cc(C)c(C)cc32)ccc1O (stereo not drawn),87*,0.1,-1,19,0.2,84*
CCCn1nc([N+](=O)[O-])c(C(C#N)c2nc3ccccc3s2)c(Cl)c1=O (stereo not drawn),5,1,-4,nt,0,99*
CCSc1ccccc1C(=O)NCCCn1ccnc1,92*,0.1,7,6,0.4,63*
COc1ccccc1N1CCN(C(=O)C2CC=CCC2C(=O)O)CC1 (stereo not drawn),4,1,4,-6,1.1,-10
CCOc1ccc(Nc2oc(-c3ccccc3Cl)nc2C#N)cc1,21,0.8,-1,nt,0.2,76*
O=C(Nc1ccccc1C(F)(F)F)N1CCN(c2ccc3nncn3n2)CC1,32,0.7,2,-12,0.3,72*
O=C(Nc1cccc(C(F)(F)F)c1)c1cccnc1N1CCN(CCO)CC1,11,0.9,10,1,1,-4
CCCNC(=O)Cn1cnc2sc(C(=O)Nc3cc(OC)c(OC)c(OC)c3)c(C)c2c1=O,37,0.6,-7,nt,0.5,48
Cc1nc(-c2ccccc2)sc1-c1nc(-c2cccnc2)ncc1S(=O)(=O)c1ccccc1,45,0.5,-19,nt,0.2,77*
Cn1c2c(c(=O)n(C)c1=O)CN(CC1CCCO1)CN2 (stereo not drawn),-18,1.2,3,-22,1.2,-17
CCOC(=O)Cn1c(=O)n(CC(=O)OCC)c2ccccc21,22,0.8,-5,-16,0.8,21
O=CNCCCc1nc2ccccc2n1Cc1cccc2ccccc12,97*,0,4,nt,0.1,91*
Cc1ccc(C(=O)CSc2nc3cccnc3n2C)cc1,32,0.7,0,-3,1.6,-56
Cc1nnsc1NC(=O)OCc1ccc(C(C)(C)C)cc1,32,0.7,-1,nt,0.9,12
Cn1c(=O)c2c(nc(CN3CCC(C(N)=O)CC3)n2Cc2c(F)cccc2Cl)n(C)c1=O,3,1,0,-10,0.7,31
SMILES,CYP2C19 inhib,CYP2C19 act,Ecoli WT expand,tolC growth inh,CYP2C9 activ,CYP2C9 inh
COc1ccc(Cn2c(CCC(=O)NCc3ccco3)nc3cccnc32)cc1,29,0.7,1,-17,0.7,26
COCCn1c(SCC(=O)NC(=O)NC(C)(C)C)nc2ccccc21,57*,0.4,-2,nt,0.7,27
CCOc1cccc(-c2nc3cc(C)ccc3o2)c1,48,0.5,0,100*,0.8,19
CC1CCCC(C)N1CC(C)(C)NS(=O)(=O)c1ccc(Cl)cc1 (stereo not drawn),84*,0.2,5,nt,0.8,17
Cc1cc(NC(=O)CSc2nc(CCC3CCCC3)nc3ccccc23)no1,87*,0.1,-17,15,0.1,90*
Cc1ccc(SCC(=O)Nc2cccc(-c3nnc(-c4ccco4)o3)c2)cc1,23,0.8,4,nt,0.1,91*
COc1ccc(NC(=O)OC(CN2CCCCC2)C(F)(F)F)cc1 (stereo not drawn),48,0.5,-7,nt,0.4,64*
COc1cc2nc(=S)n3[nH]c(CCn4nc(C)cc4C)nc3c2cc1OC,30,0.7,1,6,0.6,44
Cn1cc(/C=N/n2cnc3scc(-c4ccccc4)c3c2=O)c2ccccc21,12,0.9,-12,5,0.6,42
CCc1ccc2[nH]c(=O)c(CN(Cc3ccc(F)cc3)C(c3nnnn3CCN3CCOCC3)C(C)C)cc2c1 (stereo not drawn),8,0.9,-7,nt,1,-1
O=C(CSc1nnc(-c2ccc(Cl)s2)o1)N1CCOCC1,-4,1,nt,-19,1.1,-10
CCn1nc2cc(C(=O)NCCc3cccs3)ccc2c1OC,15,0.8,7,nt,1,4
CCOC(=O)/C=C1\SCC(=O)N1CC(=O)Nc1ccccc1OC(F)F,96*,0,3,-8,0.6,38
Cc1cc(/C=N\O)c(C)n1-c1ccncc1,14,0.9,4,17,1.1,-14
COCCCNC(=O)C(=O)N/N=C/c1ccc(OCC(=O)Nc2cccc(Cl)c2C)c(OC)c1,9,0.9,-3,nt,1,3
COc1ccc(CCN2C(=O)C3C4C=CC(C3C2=O)C2C(=O)N(CCc3ccc(OC)c(OC)c3)C(=O)C42)cc1OC (stereo not drawn),20,0.8,4,nt,0.7,31
CCS(=O)(=O)N1CCC(C(=O)NCc2ccc(F)cc2Cl)CC1,-3,1,5,-7,1.1,-12
Cc1ccccc1C(=O)OCn1nnc2ccccc2c1=O,3,1,-1,5,1.7,-69
COc1ccc(CC(=O)NCCc2ccc(S(N)(=O)=O)cc2)cc1,-11,1.1,-9,nt,1,-4
O=S(=O)(NCC(c1cccnc1)N1CCN(c2ccccc2F)CC1)c1cccs1 (stereo not drawn),86*,0.1,-4,nt,0.3,66*
CCOC(=O)C1=C(C)NC(=O)CC1c1ccccc1 (stereo not drawn),8,0.9,-4,1,1,-3
Cc1ccc(C)c(NS(=O)(=O)c2cc(C(=O)NCCSC3CCCCC3)ccc2C)c1,59*,0.4,-8,nt,0.2,79*
Cc1cc(=O)oc2c(C(=O)/C=C/c3ccccc3)c(O)ccc12,23,0.8,-3,nt,1.2,-15

# Source: PubChem BioAssay (several laboratories)
